Measurements from ChEMBL document CHEMBL2086241, “Molecular modeling, synthesis and screening of some new 4-thiazolidinone derivatives with promising selective COX-2 inhibitory activity” (Eur J Med Chem, 2012).

Experiments:
[1] = molecular target: T1, Prostaglandin G/H synthase 1 (Ovis aries, UniProt P05979); assay: Inhibition of ovine COX1 assessed as inhibition of PGF2alpha production from PGH2 by enzyme immuno assay
T1 sequence (P05979 whole entry): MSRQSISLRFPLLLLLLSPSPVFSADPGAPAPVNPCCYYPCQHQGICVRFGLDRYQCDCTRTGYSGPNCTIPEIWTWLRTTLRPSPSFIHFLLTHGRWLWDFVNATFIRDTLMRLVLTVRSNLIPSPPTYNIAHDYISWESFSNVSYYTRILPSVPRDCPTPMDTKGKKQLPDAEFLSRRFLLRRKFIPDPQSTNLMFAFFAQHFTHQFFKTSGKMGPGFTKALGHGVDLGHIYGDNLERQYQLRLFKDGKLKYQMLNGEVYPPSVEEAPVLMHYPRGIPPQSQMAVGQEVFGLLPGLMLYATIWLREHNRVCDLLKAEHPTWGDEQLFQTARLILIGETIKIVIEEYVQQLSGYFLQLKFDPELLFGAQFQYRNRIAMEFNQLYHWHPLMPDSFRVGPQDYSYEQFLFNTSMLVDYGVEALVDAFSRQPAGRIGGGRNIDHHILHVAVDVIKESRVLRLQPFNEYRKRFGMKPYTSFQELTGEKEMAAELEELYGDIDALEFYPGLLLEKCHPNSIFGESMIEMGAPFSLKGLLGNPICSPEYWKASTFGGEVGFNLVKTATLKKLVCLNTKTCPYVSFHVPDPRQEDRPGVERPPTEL
Outline: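 Ovine COX-1 in Tris-HCl buffer, pH 8.0, with heme, preincubated 10 min at 37 °C. Arachidonic acid started the reaction, which was stopped after 2 min with 1 M HCl. PGH₂ was reduced to PGF2α with stannous chloride, and PGF2α was quantified by competitive EIA with an AChE tracer and Ellman's reagent. IC50 came from concentration–inhibition curves, duplicate determinations.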

[2] = molecular target: T2, Prostaglandin G/H synthase 2 (Homo sapiens, UniProt P35354); assay: Inhibition of human recombinant COX2 assessed as inhibition of PGF2alpha production from PGH2 by enzyme immunoassay
T2 sequence (P35354 whole entry): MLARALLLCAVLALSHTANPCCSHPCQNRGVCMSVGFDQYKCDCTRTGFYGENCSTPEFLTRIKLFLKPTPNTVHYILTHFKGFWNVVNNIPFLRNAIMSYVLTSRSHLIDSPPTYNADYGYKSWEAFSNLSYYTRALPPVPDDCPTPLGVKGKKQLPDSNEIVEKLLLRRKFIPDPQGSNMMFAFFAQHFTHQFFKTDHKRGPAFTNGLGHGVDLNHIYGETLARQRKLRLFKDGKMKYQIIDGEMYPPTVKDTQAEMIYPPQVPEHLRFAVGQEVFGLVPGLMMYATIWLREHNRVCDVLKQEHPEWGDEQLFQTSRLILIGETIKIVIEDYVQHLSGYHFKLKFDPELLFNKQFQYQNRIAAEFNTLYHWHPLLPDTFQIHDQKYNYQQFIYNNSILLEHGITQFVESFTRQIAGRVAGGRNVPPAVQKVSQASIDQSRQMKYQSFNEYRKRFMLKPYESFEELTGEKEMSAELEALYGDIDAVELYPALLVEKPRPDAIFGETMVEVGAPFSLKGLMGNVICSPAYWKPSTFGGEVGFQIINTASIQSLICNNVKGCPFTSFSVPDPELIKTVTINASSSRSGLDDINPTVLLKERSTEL

[3] = Selectivity index, ratio of IC50 for ovine COX1 to IC50 for human recombinant COX2

Cc1ccc(C2SCC(=O)N2Nc2ccc(S(N)(=O)=O)cc2)cc1 (stereo not given)
IC50 [1]: 85.5 µM | IC50 [2]: 24.5 µM | Ratio IC50 [3]: 3.49

NS(=O)(=O)c1ccc(NN2C(=O)CSC2c2ccc(C(F)(F)F)cc2)cc1 (stereo not given)
IC50 [1]: 54.5 µM | IC50 [2]: 51.8 µM | Ratio IC50 [3]: 1.05

NS(=O)(=O)c1ccc(NN2C(=O)CSC2c2ccc(F)cc2)cc1 (stereo not given)
IC50 [1]: 42.1 µM | IC50 [2]: 63 µM | Ratio IC50 [3]: 0.67

CS(=O)(=O)c1ccc(NN2C(=O)CSC2c2ccc(C(F)(F)F)cc2)cc1 (stereo not given)
IC50 [1]: 61.1 µM | IC50 [2]: 37.8 µM | Ratio IC50 [3]: 1.61

CS(=O)(=O)c1ccc(NN2C(=O)CSC2c2ccccc2)cc1 (stereo not given)
IC50 [1]: 63.2 µM | IC50 [2]: 20 µM | Ratio IC50 [3]: 3.16

NS(=O)(=O)c1ccc(NN2C(=O)CSC2c2ccccc2)cc1 (stereo not given)
IC50 [1]: 96.4 µM | IC50 [2]: 78.2 µM | Ratio IC50 [3]: 1.23

Cc1ccc(C2SCC(=O)N2Nc2ccc(S(C)(=O)=O)cc2)cc1 (stereo not given)
IC50 [1]: 105 µM | IC50 [2]: 14.4 µM | Ratio IC50 [3]: 7.27

NS(=O)(=O)c1ccc(NN2C(=O)CSC2c2ccc(Cl)cc2)cc1 (stereo not given)
IC50 [1]: 38.9 µM | IC50 [2]: 45.5 µM | Ratio IC50 [3]: 0.85

CS(=O)(=O)c1ccc(NN2C(=O)CSC2c2ccc(Cl)cc2)cc1 (stereo not given)
IC50 [1]: 83 µM | IC50 [2]: 122 µM | Ratio IC50 [3]: 0.68

CS(=O)(=O)c1ccc(NN2C(=O)CSC2c2ccc(F)cc2)cc1 (stereo not given)
IC50 [1]: 62.7 µM | IC50 [2]: 45.4 µM | Ratio IC50 [3]: 1.38
